High-throughput results deposited in PubChem BioAssay by several laboratories.
ABCB6 inh MLPCN = human ABCB6 transporter inhibition | 360,000 tested, 0.19% active | Q9NP58 | fluorescence ratio to DMSO, % at 10 µM | K562-ABCB6 porphyrin accumulation, flow cytometry, 1 h; hits give low values;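 active means fluorescence ratio to DMSO below 75%, the collection mean minus 3 SD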;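 further: signal is porphyrin accumulated inside mitochondria; lower ratio means ABCB6 inhibition with less porphyrin fluorescence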
V-ATPase pHluor = alters yeast V-ATPase proton transport; S. cerevisiae, pHLuorin cytosolic pH fluorescence; response, % at 10 µM; 350,000 tested, 0.37% active; AID 504577; in the data active means response mostly above about 7.3%, no sharp cut-off; inactive means mostly below about 5.4%; further: actives read high
KCC2 mod = KCC2 (human) Cl- transport modulation; Q9H2X9; KCC2 cells, thallium flux FluoZin-2 fluorescence; B-score of Tl+ flux slope (higher = more flux/activation; lower = inhibition) at 10 µM; 190,000 tested, 2.2% active; AID 1456;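 active means thallium flux slope and its plate-corrected score both differing from the plate sample mean at a set confidence after two filtering rounds, in either direction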;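 further: slope of fluorescence scaled to starting intensity during 10 to 20 s after thallium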
p-CIP stab down = lowers stability of the mouse p/CIP coactivator protein; F442A p/CIP-EGFP cells, EGFP fluorescence, 16 h; decrease of EGFP signal, % at 10 µM; 290,000 tested, 0.01% active; Q05BA5;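 active means EGFP signal decrease of at least 30% at 10 µM or well 3 SD below plate mean, unless failing retest; inactive means the rest, including hits failing retest or dose response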
Dynein transport = dynein cargo transport inhibition | 3617.4 mouse cells, GR-EGFP nuclear translocation imaging; test concentration mostly 20 µM; stimulated with dexamethasone, 1 µM; hits give low values | z-score, hits read low | 220,000 tested, 0.47% active | AID 1381;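 active means plate z-score of nuclear minus cytoplasmic receptor signal below a set negative limit, without overly bright fluorescence or cell loss, cut at about -3.5 in these data, passing the limit was not always enough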;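 further: z-score of nuclear minus cytoplasmic ring GR-EGFP intensity difference per well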
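Medium: Induction medium lacking tetracycline, stripped serum | Probe or stimulus: 1.0 µM final dexamethasone stimulus | Schedule: 48 h induction, then 1 h compound, then 30 min agonist, 37 °C | Signal: Automated 10x imaging of fixed Hoechst-stained cells | Evaluation: Per-cell GR-EGFP intensity, nucleus versus surrounding cytoplasmic ring, well-averaged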
Large screens that a line does not name were inactive. This is one part of a sample in which hits are shown more often than they occur.

COc1ccc(OC)c(C(=O)COC(=O)c2c(OC)cccc2OC)c1	none
CCCCOn1c(C)c(C(=O)OCC)c2c3nonc3ccc21	KCC2 mod -3.5 (no result: p-CIP stab down)
CC1CCN(c2ccc(NC(=S)NC(=O)c3ccco3)cc2)CC1	KCC2 mod 25
CCN=c1scc(-c2ccccc2)n1/N=C/c1ccccn1	KCC2 mod -3.8
O=C(NC(=S)Nc1ccccc1N1CCOCC1)c1ccco1	KCC2 mod 18
COc1cccc(C(=O)NC(=S)N2CCN(c3ccc(C(F)(F)F)cc3[N+](=O)[O-])CC2)c1	KCC2 mod 8.8
CNc1c(-n2cc(C(=O)OC)c(C(=O)OC)c2C(=O)OC)c(=O)n(C)c(=O)n1C	none (no result: KCC2 mod, Dynein transport)
O=C(NCc1ccccc1)C(c1ccncc1)N(C(=O)c1csnn1)C1CC1 (stereo not drawn)	none
Cc1ccc(C2c3sc(=O)[nH]c3SC3C(=O)NC(=O)C32)cc1 (stereo not drawn)	KCC2 mod -6.8 (no result: V-ATPase pHluor)
O=C(NC(=S)Nc1cccc(Cl)c1N1CCCCC1)c1ccco1	KCC2 mod 6.7
COc1ccc(OC)c(-c2cc(C(=O)N3CCN(c4ccccc4)CC3)no2)c1	V-ATPase pHluor 18
Cn1nc([N+](=O)[O-])nc1Sc1nnc(-c2ccccc2)o1	Dynein transport -3.7 (no result: KCC2 mod)
COc1ccc(-c2csc3ncnc(N4CCN(S(=O)(=O)c5ccc(C(C)=O)cc5)CC4)c23)cc1	V-ATPase pHluor 17 (no result: KCC2 mod, p-CIP stab down, Dynein transport)
O=C(Nc1nnc(-c2ccccc2Cl)o1)c1ccc(S(=O)(=O)N2CCCCCC2)cc1	KCC2 mod 8.5 (no result: ABCB6 inh MLPCN, V-ATPase pHluor)
CCC1CCCCN1S(=O)(=O)c1ccc(NC(=O)c2nc(S(C)(=O)=O)ncc2Cl)cc1 (stereo not drawn)	ABCB6 inh MLPCN 62 (no result: KCC2 mod, Dynein transport)
COc1ccc(S(=O)(=O)N2CCOCC2)cc1NC(=O)COC(=O)C1COc2ccccc2O1 (stereo not drawn)	none
O=C(CSc1nc2ccccc2c(=O)n1Cc1ccco1)NCc1ccccc1	KCC2 mod 4 (no result: p-CIP stab down)
CCN(CC)c1cnn(C/C(=N\OC)c2ccc(Cl)cc2)c(=O)c1Br	KCC2 mod -3.7
O=[N+]([O-])c1ccc(S(=O)Cc2ccccc2)c([N+](=O)[O-])c1 (stereo not drawn)	V-ATPase pHluor 22 (no result: KCC2 mod, p-CIP stab down, Dynein transport)
[S-]c1nnc(-c2ccc(Br)cc2)n1-c1ccccc1.[Zn+2]	none (no result: KCC2 mod, Dynein transport)
COc1cccc(Oc2nnnn2-c2ccccc2)c1	none
CCCN(CCC)C1=CC(=[N+]2CCCC2)CC(C)(C)C1	none
CCCN1C/C(=C/c2cccc([N+](=O)[O-])c2)C(=O)/C(=C/c2cccc([N+](=O)[O-])c2)C1	Dynein transport -6.3 (no result: KCC2 mod)
CC1=C(C#N)C(=O)N(C)C(C)(C)C1	KCC2 mod 2.8
CC(C)c1cc(=O)oc2c3c4c(cc12)CCCN4CCC3	none
O=C(NC(=S)Nc1ccc(N2CCCCC2)cc1)c1ccco1	KCC2 mod 72
CC1=CN2C(=N)/C(=C/c3ccc([N+](=O)[O-])o3)C(=O)N=C2S1	V-ATPase pHluor 143
COc1ccc(NC(=O)CCl)cn1	none (no result: ABCB6 inh MLPCN, V-ATPase pHluor)
Cc1cc(C)c(NS(=O)(=O)c2ccccc2)c(C)c1NS(=O)(=O)c1ccccc1	none (no result: KCC2 mod, p-CIP stab down, Dynein transport)
O=C(CCC(=O)c1ccc(F)cc1)NN1C(=O)NC2(CCCCC2)C1=O	none (no result: KCC2 mod, p-CIP stab down, Dynein transport)
CCCn1nc(C(=O)NNC(=O)c2cccc(S(=O)(=O)NC(C)C)c2)c2ccccc2c1=O	none (no result: KCC2 mod, Dynein transport)
CC(C)Oc1cccc(C(=O)NC(=S)N2CCN(c3ccc(C(F)(F)F)cc3[N+](=O)[O-])CC2)c1	KCC2 mod 18
COc1ccnc2c1c(=O)n(Cc1ccc(Cl)cc1)c(=O)n2C	none (no result: KCC2 mod, Dynein transport)
Cc1cc(C)cc(NC(=O)C(=O)NCC2CCCN2S(=O)(=O)c2cccs2)c1 (stereo not drawn)	none (no result: KCC2 mod, p-CIP stab down, Dynein transport)
CN(CC(=O)Nc1cccc(F)c1)C(=O)CN1C(=O)NC2(CCCC2)C1=O	none (no result: KCC2 mod, p-CIP stab down, Dynein transport)
COc1ccc(O)c(C(=O)CC(=O)c2ccccc2)c1	KCC2 mod 22 (no result: ABCB6 inh MLPCN, V-ATPase pHluor)
O=C(NNC(=O)c1sccc1-n1cccc1)c1ccc(Cl)cc1	KCC2 mod 15
CCS(=O)(=O)c1ncc(Cl)c(C(=O)Nc2ccc(S(=O)(=O)N3CCCC(C)C3)cc2)n1 (stereo not drawn)	ABCB6 inh MLPCN 29 (no result: KCC2 mod, Dynein transport)
O=C1NC[C@H](CC2CCCCC2)N(CCc2cc(C(F)(F)F)cc(C(F)(F)F)c2)C1=O	none (no result: V-ATPase pHluor, KCC2 mod, p-CIP stab down, Dynein transport)
O=C(NCc1cccnc1)c1ccc(-c2ccc(Cl)cc2)o1	none (no result: KCC2 mod)
O=C(NC(=S)Nc1ccccc1N1CCCC1)c1ccccc1[N+](=O)[O-]	KCC2 mod 16
CCOC(=O)[C@]12CCC=C1N(Cc1ccco1)C(=O)[C@H](CC(=O)NCC13CC4CC(CC(C4)C1)C3)C2	none (no result: V-ATPase pHluor, KCC2 mod, p-CIP stab down, Dynein transport)
Fc1ccc(NC(=S)NCc2ccccc2Cl)cc1	ABCB6 inh MLPCN 62
CCn1c(SCC(=O)NC2CC2)nnc1-c1ccc(OC)cc1	none (no result: KCC2 mod, Dynein transport)
Nc1ccc(/C=C/C(=O)c2cccs2)cc1	KCC2 mod -7.4
O=C1/C(=C\c2cc(Cl)c(O)c(Cl)c2)SC(=S)N1Cc1ccccc1	V-ATPase pHluor 97 (no result: KCC2 mod, Dynein transport)
Cc1cccc(NC2=NC(=S)N(c3ccc(C(=O)O)cc3)C23CCCCC3)c1	none
O=C(NCC12CC3CC(CC(C3)C1)C2)c1nn2cccnc2c1Cl	V-ATPase pHluor 29
CCC/C(C)=N/NC(=O)c1ccccc1O	none
COc1ccc(N(C(=O)c2ccncc2)S(=O)(=O)c2ccc(Cl)cc2)cc1	none (no result: KCC2 mod, Dynein transport)
COCCn1c(=NC(=O)CSCC(=O)N2CCOCC2)sc2cc(C)ccc21	none (no result: KCC2 mod, Dynein transport)
C=CCN=c1scc(-c2ccccc2)n1/N=C/c1ccccn1	KCC2 mod -4.1
Cc1ccc(C)c(C(=O)COc2ccc(C)nc2[N+](=O)[O-])c1	Dynein transport -4.3
S=C1CCSc2ccc(Cl)cc2N1	KCC2 mod 9.8
O=C(NC(=S)Nc1ccccc1N1CCCCC1)c1ccco1	KCC2 mod 20
CCc1nnc(NC(=O)c2nc(Cl)ccc2Cl)s1	none (no result: KCC2 mod, Dynein transport)
Oc1ccccc1C=NNC(=S)NC1CC2C=CC1C2 (stereo not drawn)	none (no result: KCC2 mod, p-CIP stab down, Dynein transport)
C/C(=N\NC(=O)OC(C)(C)C)c1cccc([N+](=O)[O-])c1	none
CC(=O)C[C@H](O)CC(=O)[C@H]1OC(=O)[C@@H](C)CCCCc2ccccc21	none (no result: KCC2 mod, p-CIP stab down, Dynein transport)
Cc1cscc1-c1ccc(C(=O)Nc2c(C)cccc2C)o1	none (no result: V-ATPase pHluor, KCC2 mod, p-CIP stab down, Dynein transport)
Cc1cc(C)c(OC2(c3ccccc3)OC(=O)c3ccccc32)c(C)c1 (stereo not drawn)	V-ATPase pHluor 19
CN(C(=O)c1cccc(NC(=O)Cc2ccc(NC(=O)C3CCN(C(=O)c4ccccc4)CC3)cc2)c1)C1CCC1	none (no result: KCC2 mod, p-CIP stab down, Dynein transport)
Cn1c(=O)c2ccccc2n(CC(=O)NCCC2=CCCCC2)c1=O	none (no result: KCC2 mod, Dynein transport)
CC(=O)c1ccc(OCc2cc(C(=O)NC3CCCCC3)no2)cc1	none (no result: KCC2 mod, Dynein transport)
